Legend:
Assay type in all cases: ADME, organism-based
[1] = Drug level in Sprague-Dawley rat brain at 10 mg/kg, po after 3 hrs; set-up: dose 10 mg/kg, route oral; settings: read-out: Drug uptake
Summary of the method: (§1)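 Sprague–Dawley rats received a single oral dose of 10 mg/kg. Plasma and brain concentrations (nM) were measured at 1 h and 3 h after dosing. Values are means of n = 3.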

[2] = Plasma concentration in Sprague-Dawley rat at 10 mg/kg, po after 3 hrs; set-up: dose 10 mg/kg, route oral; summary of the method: as §1
[3] = Cmax in Sprague-Dawley rat at 10 mg/kg, po; set-up: dose 10 mg/kg, route oral; settings: in vivo
Summary of the method: (§2)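 PK parameters in male Sprague–Dawley rats after intravenous dosing at 1 mg/kg and after oral dosing. Parameters derived were Vdss, apparent half-life, oral Cmax and estimated bioavailability.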

[4] = Oral bioavailability in Sprague-Dawley rat at 10 mg/kg; settings: in vivo; summary of the method: as §2
[5] = Volume of distribution at steady state in Sprague-Dawley rat at 1 mg/kg, iv; set-up: dose 1 mg/kg, route intravenous; settings: in vivo, read-out: Vdss; summary of the method: as §2
[6] = Plasma concentration in Sprague-Dawley rat at 10 mg/kg, po after 1 hr; set-up: dose 10 mg/kg, route oral; summary of the method: as §1
[7] = AUC in Sprague-Dawley rat at 10 mg/kg, po; set-up: dose 10 mg/kg, route oral; settings: plasma
[8] = Half life in Sprague-Dawley rat at 1 mg/kg, iv; set-up: dose 1 mg/kg, route intravenous; settings: in vivo; summary of the method: as §2
[9] = Drug level in Sprague-Dawley rat brain at 10 mg/kg, po after 1 hr; set-up: dose 10 mg/kg, route oral; settings: read-out: Drug uptake; summary of the method: as §1
[10] = Plasma clearance in Sprague-Dawley rat at 1 mg/kg, iv or 10 mg/kg, po

## CNC(=O)c1c(NCC2CCC3(CCC3)CC2)nc(C#N)nc1OCCO
[1]
  concentration at 3 h: 849 nM
[2]
  concentration at 3 h: 170 nM
[3]
  Cmax: 907 nM
[4]
  bioavailability: 14%
[5]
  Vd: 1.2 L/kg
[6]
  concentration at 1 h: 283 nM
[7]
  AUC: 2.5 µM·h
[8]
  half-life: 1.5 h
[9]
  concentration at 1 h: 692 nM
[10]
  clearance: 25 mL/min/kg

## CNC(=O)c1c(NCC2CCC3(CCC3)CC2)nc(C#N)nc1OCC1CCN(C(C)C)CC1
[1]
  concentration at 3 h: 455 nM
[2]
  concentration at 3 h: 381 nM
[3]
  Cmax: 298 nM
[4]
  bioavailability: 24%
[5]
  Vd: 9.3 L/kg
[6]
  concentration at 1 h: 191 nM
[7]
  AUC: 8.08 µM·h
[8]
  half-life: 11.8 h
[9]
  concentration at 1 h: 67 nM
[10]
  clearance: 10 mL/min/kg

## CNC(=O)c1c(NCC2CCC3(CCC3)CC2)nc(C#N)nc1OCC1CCN(C)CC1
[1]
  concentration at 3 h: 718 nM
[2]
  concentration at 3 h: 308 nM
[3]
  Cmax: 461 nM
[4]
  bioavailability: 40%
[5]
  Vd: 9.8 L/kg
[6]
  concentration at 1 h: 346 nM
[7]
  AUC: 8.24 µM·h
[8]
  half-life: 6.7 h
[9]
  concentration at 1 h: 124 nM
[10]
  clearance: 18.3 mL/min/kg

## CNC(=O)c1c(NCC2CCC3(CCC3)CC2)nc(C#N)nc1OC1CC(C)(C)NC(C)(C)C1
[1]
  concentration at 3 h: 164 nM
[2]
  concentration at 3 h: 287 nM

## CNC(=O)c1c(NCC2CCC3(CCC3)CC2)nc(C#N)nc1OCC1CCN(C(C)=O)CC1
[1]
  concentration at 3 h: < 13 nM
[2]
  concentration at 3 h: 80 nM
[6]
  concentration at 1 h: 169 nM
[9]
  concentration at 1 h: 27 nM

## CNC(=O)c1c(NCC2CCC3(CCC3)CC2)nc(C#N)nc1OCC1CCNCC1
[1]
  concentration at 3 h: < 13 nM
[2]
  concentration at 3 h: 61 nM
[6]
  concentration at 1 h: 28 nM
[9]
  concentration at 1 h: < 13 nM
